# CHOP UPR activ: activators of apoptotic arm of unfolded protein response (CHOP); CHO-CHOP luciferase reporter, UPR activation, luminescence; percent of tunicamycin response over DMSO baseline; activation, % at 10 µM; 0.34% of 330,000 active; AID 449763;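 active = at 10 µM dose, activation of 40% or more, normalized to positive control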;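 note: 100% = tunicamycin at 10 µg/mL and 0% = DMSO alone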
#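 Assay system: CHO cells with stable CHOP pathway luciferase reporter; Buffer or medium: F12 plus 10% serum; Times: 16-18 h cell attachment, then 6 h compound exposure, 37 °C; Signal: luciferase luminescence; Read-out basis: percent activation relative to tunicamycin control; Control set: tunicamycin high control, DMSO low control.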
# Beta cell apopt: beta cell apoptosis inhibition; 0.8% of 300,000 active; INS-1E cytokine-induced death, ATP luminescence, 48 h; percent of positive-control rescue, neutral wells zero; AID 435005; protection from apoptosis, % (test concentration not listed);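 active = Every replicate reaches about 75%, or at least half do and their mean reaches it too, limit read from the data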;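 note: 0% = cytokine-treated negative control wells and 100% = positive control rescue; higher means more ATP so stronger rescue from cytokine killing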
# CSC inhib: blocks cancer stem cells; cancer stem cell-like cells viability, luminescence; inhibition, % at 7.5 µM; 1.1% of 300,000 active; AID 2717; in the data active = inhibition above about 75%; tested in HMLE shEcad cells
# T cruzi repl: T. cruzi replication inhibition | T. cruzi beta-gal in NIH3T3, luminescence, 90 h | inhibition, % (concentration not given with the values) | 1.4% of 300,000 active | AID 1885;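 active = mean inhibition across valid replicates above about 55%, limit read from the data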;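 note: signal also drops with host cell toxicity which is not excluded here; 0% = plate median of DMSO wells and 100% = zero luminescence signal; higher percent means less beta-gal luminescence so fewer parasites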
#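 Assay system: NIH/3T3 host cells with β-galactosidase reporter T. cruzi; input: 5,000 host fibroblasts per well; compound: single 50 nL compound addition per well in DMSO; timing: ≥90 h infection period, 3 h prior cell attachment; measured by: GalScreen β-gal luminescence, detergent lysis, 60 min; evaluation: percent inhibition of parasite-derived β-gal signal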
# XBP1 UPR activ: adaptive UPR (XBP1) activation | CHO-XBP1 luciferase reporter, IRE1-XBP1 UPR activation, luminescence; percent of tunicamycin response, DMSO as zero | activation, % at 20 µM | 0.33% of 330,000 active | AID 463104;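 active = versus positive control, 20 µM dose yields 30% or more activation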;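 note: 100% = tunicamycin at 10 µg/mL and 0% = DMSO only wells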
#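 assay system = CHO-XBP1 luciferase reporter cells | amount = 1000 cells/well | buffer or medium = F12 plus 10% FBS | compound dosing = single point, 20 µM final compound, 1% DMSO | incubation = 16-18 h cell attachment at 37 °C, then 6 h compound exposure | detection = Steady-Glo luminescence read | controls = tunicamycin 10 µg/mL and vehicle-only wells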
# Mdm2-MdmX inh: human Mdm2/MdmX binding inhibition; SaOS-2 split-luciferase Mdm2/MdmX complementation, luminescence; AID 485346; 3% of 330,000 active; O15151+Q00987; inhibition, % at 8 µM;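 active = inhibition of at least 50% at 8 µM in the primary screen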
# * hit, by the source's call; ? = inconclusive; / = no result given; ! = not active in a repeat. Rows were chosen to be rich in hits. Some 5% of all compounds tested hit in one or more screens of this group.
SMILES,CHOP UPR activ,Beta cell apopt,CSC inhib,T cruzi repl,XBP1 UPR activ,Mdm2-MdmX inh
C[C@@H]1CC[C@H]2C(=O)N3[C@@H](CC[C@@H](C)[C@@H]3c3ccc(Br)cc3)C(=O)N2[C@H]1c1ccc(Br)cc1,-1,1,79*,13,-2,14
CC(C)(C)NC(=S)NCc1ccncc1,-1,-3,5,-8,2,-6
O=C(NNc1ccc(Cl)cc1)c1cccs1,2,-8,96*,/,0,20
Cc1cc(/C=C2/NC(=O)N(Cc3ccccc3F)C2=O)c(C)n1C(C)C,3,1,11,57*,4,14
CC(C)C(NC(=O)CCNC(=O)c1ccc(C(C)(C)C)cc1)c1nc2ccccc2[nH]1 (centres undefined),-1,3,/,/,-1,-9
O=C(Nc1ccc2c(c1)OCCO2)N1CCN(Cc2ccccc2)CC1,7,1,-1,-14,0,-30
O=C(OCC1OC2C(Oc3nc(=O)ccn32)C1O)c1ccccc1 (centres undefined),-1,2,-8,5,2,5
COc1cc(CN2CCCC(C(=O)c3ccc(C(C)(C)C)cc3)C2)cc(OC)c1O (centres undefined),-1,1,15,44,-3,20
CN1CCN(c2ccc(S(=O)(=O)N3CCCCC3)cc2NC(=O)COc2ccc([N+](=O)[O-])cc2)CC1,4,2,10,58*,-4,19
O=C(NC(c1cccnc1)C(F)(F)F)c1cc(COc2ccc3c(c2)CCCC3)on1 (centres undefined),15,107*,27,14,-4,-15
COc1ccccc1C(=O)N/N=C/c1ccc2c(c1)OCO2,4,20,14,-6,7,-21
O=C(CC1C(=O)NCCN1Cc1ccc(-c2ccccc2)cc1)NC1CCC1 (centres undefined),0,116*,14,-6,4,9
Cc1ccc(NC2=CC(=O)C(=O)c3ccccc32)cc1,45*,100*,-8,-7,17,-7
CC1N/C(=C\C(=O)c2ccccc2)N(O)C1(C)C (centres undefined),3,0,/,-39,-4,-23
COc1ccccc1/C=C1\SC(=O)N(CCC(=O)NCCCn2ccnc2)C1=O,2,125*,97*,-5,-4,0
Cc1nn(-c2ccccc2)c(N2CCCC2)c1C=O,1,-9,-13,12,6,25
O=C(O)CCCCCCCCc1cn(Cc2ccc(C(=O)c3ccccc3)cc2)nn1,-1,20,61,56*,3,41
CN(CC(=O)Nc1ccc(F)c(F)c1F)C(=O)C1COc2ccccc2O1 (centres undefined),0,6,-9,/,0,9
N=c1n(CCN2CCCC2)c2ccccc2n1CC(O)c1ccco1 (centres undefined),-3,-10,-3,2,3,-7
CCC(CC)c1nnc(NC(=O)C2CC(=O)N(C3CCCC3)C2)s1 (centres undefined),0,1,-5,4,-3,26
CSc1nc2c(c(=O)[nH]c(=O)n2C)n1Cc1ccc(Cl)cc1,2,6,-2,16,4,29
O=C(NCc1ccco1)C(c1ccccc1)N(Cc1cccnc1)C(=O)Cn1nnc2ccccc21 (centres undefined),0,-4,-8,30,-1,18
C#C[C@]1(O)CC[C@H]2[C@@H]3CCc4cc(OC5CCCC5)ccc4[C@H]3CC[C@@]21C,4,4,98*,55*,6,38
O=C(CN1CCN(c2cccc(Cl)c2)CC1)Nc1ccc([N+](=O)[O-])cc1C(=O)Nc1ccccc1F,3,-8,7,65*,-1,34
CN(C)CCOc1ccc(C(C)(C)c2ccccc2)cc1,1,-2,146*,30,-1,25
SMILES,CHOP UPR activ,Beta cell apopt,CSC inhib,T cruzi repl,XBP1 UPR activ,Mdm2-MdmX inh
COc1ccc(-n2cc(-c3ccccc3)[n+]3c2CCCCC3)cc1,1,99*,-3,81*,-3,37
CCCCOc1ncnc2c1[nH]c1ccc(F)cc12,8,110*,?,-23,1,9
O=C(COc1ccc([N+](=O)[O-])cc1)NN=C1CCCC1,0,0,-4,-2,0,9
CCN(CC)CCN1C(=O)Cn2c(C)c(C)c3cccc1c32,0,-1,39,69*!,-2,-9
O=[N+]([O-])c1cc(Cl)c2cccnc2c1O,0,-14,98*,-7,2,46
CCC1Oc2ccccc2N(CC(=O)NCCN2CCc3ccccc3C2)C1=O (centres undefined),-1,-7,-12,-6,-3,-3
CCc1nnc(NC(=O)c2ccc(S(=O)(=O)N3CCCc4ccccc43)cc2)o1,4,7,-13,60*,1,47
Cc1ccc(NS(=O)(=O)c2cccc(C(=O)N3CCN(C(=O)c4ccco4)CC3)c2)cc1,1,3,-4,/,-2,15
CC1(C)C([N+](=O)[O-])C(c2ccc(Cl)cc2)NC(c2ccc(Cl)cc2)C1[N+](=O)[O-] (centres undefined),3,1,51,58*,-2,9
Fc1cccc2sc(Nc3nnc(-c4ccccc4)o3)nc12,8,26,63,0,7,-1
Cc1cccc(-n2c(C)cc(/C=N/n3cnnc3)c2C)c1,-1,111*,-8,8,-3,-3
Cn1cc(CN2CCCC(CO)(Cc3ccccc3)C2)cn1 (centres undefined),-3,/,-1,-2,1,22
CCCCCCn1c(C(C)NC(=O)c2ccco2)nc2ccccc21 (centres undefined),2,8,-12,-5,2,3
CN(C)CCCNC(=O)/C=C/c1ccc2c(c1)OCO2,-1,-2,4,45,-3,-12
CCCc1nc(SCC(=O)Nc2ccccc2)c2c(=O)n(C)c(=O)n(C)c2n1,-2,12,-2,6,-2,9
CCCCCc1ccc(OCCOCCn2c[n+](C)c3ccccc32)c(CCCCC)c1,/,/,/,39,/,/
C/C(=N\NC(=O)c1ccc(Cl)cc1)c1ccc(Br)s1,2,11,12,58*,6,48
